# b-catenin transl = modulators of beta-catenin nuclear translocation; HeLa beta-catenin nuclear translocation, immunofluorescence imaging; nuclear translocation activity, % at 5 µM; 190,000 tested, 0.3% active; AID 1665;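 active = nuclear translocation activity above 50% at 5 µM, with a well cell count of 50 or more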;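 note: per-cell ratio of nuclear to cytoplasmic median beta-catenin stain intensity; plate controls were DMSO negative control for no effect and GSK-3 inhibitor IX positive control for full effect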
#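 Test system: HeLa cells, endogenous beta-catenin; Compound: single 5 µM dose plus 0.02–20 µM confirmation series; Times: compound exposure 24 h at 37°C; Signal: fluorescence imaging of beta-catenin antibody stain plus DAPI; Read-out: % activation, nuclear-to-cytoplasmic median beta-catenin signal ratio per cell.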
# ABCB1 block = human ABCB1 inhibition, ABCG2 as counter-screen | CCRF-Adr cells, JC-1 efflux, flow cytometry | P08183 | AID 1326 | 190,000 tested, 0.067% active | inhibition, % at 6.6 µM; in the data active = inhibition above about 40%;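 note: 0% = vehicle and 100% = reference inhibitor; higher value means more JC-1 retained so stronger ABCB1 efflux block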
# Target sequence (P08183 whole entry, looked up): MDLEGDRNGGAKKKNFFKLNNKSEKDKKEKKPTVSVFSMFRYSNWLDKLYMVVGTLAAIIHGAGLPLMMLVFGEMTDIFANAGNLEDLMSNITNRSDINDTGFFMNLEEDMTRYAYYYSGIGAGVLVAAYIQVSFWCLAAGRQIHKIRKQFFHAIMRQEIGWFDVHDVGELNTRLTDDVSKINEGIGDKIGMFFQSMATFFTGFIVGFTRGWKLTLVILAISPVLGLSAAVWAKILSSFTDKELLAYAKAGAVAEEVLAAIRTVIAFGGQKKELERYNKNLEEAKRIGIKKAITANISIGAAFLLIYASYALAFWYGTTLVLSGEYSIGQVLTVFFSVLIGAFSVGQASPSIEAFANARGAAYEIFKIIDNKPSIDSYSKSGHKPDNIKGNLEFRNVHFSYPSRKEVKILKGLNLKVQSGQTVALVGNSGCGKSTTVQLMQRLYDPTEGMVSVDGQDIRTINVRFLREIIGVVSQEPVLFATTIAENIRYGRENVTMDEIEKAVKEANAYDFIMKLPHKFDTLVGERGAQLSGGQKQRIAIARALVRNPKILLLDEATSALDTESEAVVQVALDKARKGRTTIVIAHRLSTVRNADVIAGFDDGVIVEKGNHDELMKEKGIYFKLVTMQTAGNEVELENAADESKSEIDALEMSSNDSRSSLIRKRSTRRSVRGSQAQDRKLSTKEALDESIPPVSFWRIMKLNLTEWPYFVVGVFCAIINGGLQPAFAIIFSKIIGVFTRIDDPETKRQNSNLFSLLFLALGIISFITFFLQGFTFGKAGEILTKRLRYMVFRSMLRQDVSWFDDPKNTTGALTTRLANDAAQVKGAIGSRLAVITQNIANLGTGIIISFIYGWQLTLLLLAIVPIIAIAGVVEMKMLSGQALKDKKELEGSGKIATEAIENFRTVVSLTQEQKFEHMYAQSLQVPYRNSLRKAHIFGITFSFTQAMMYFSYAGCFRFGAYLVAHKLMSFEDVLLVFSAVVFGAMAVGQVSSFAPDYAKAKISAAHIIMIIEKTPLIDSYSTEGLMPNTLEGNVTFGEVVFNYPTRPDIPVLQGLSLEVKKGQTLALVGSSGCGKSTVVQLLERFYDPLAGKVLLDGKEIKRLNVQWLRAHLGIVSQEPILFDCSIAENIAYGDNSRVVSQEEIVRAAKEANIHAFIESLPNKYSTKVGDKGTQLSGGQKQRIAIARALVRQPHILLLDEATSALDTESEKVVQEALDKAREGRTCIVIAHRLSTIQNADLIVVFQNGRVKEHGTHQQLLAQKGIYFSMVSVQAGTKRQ
# ABCG2 block = blocks JC-1 efflux by human ABCG2 transporter; inhibition, % at 6.6 µM; 190,000 tested, 0.1% active; Q9UNQ0; IgMXP3 cells, flow cytometry;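 active = inhibition above 80%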;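 note: 0% = DMSO and 100% = nicardipine control wells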
#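 Times: 10 min at 25 °C | Test system: Two drug-resistant human cell lines, ABCG2 and ABCB1 | Quantity: 3 million cells/mL final, two lines in 1:1 ratio | Signal: Flow cytometry, 530 nm JC-1 signal | Dosing: Compound at 6.6 µM | Controls: Nicardipine and DMSO wells | Reagent: JC-1 as fluorescent efflux pump substrate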
# Arbovirus inh = antivirals against arbovirus infection | arbovirus infection cell-based antiviral screen | inhibition, % at 10 µM | 200,000 tested, 0.37% active; in the data active = inhibition above about 30%
# Autophagy HCS = autophagy modulation, high-content screen. MEF GFP-LC3 puncta imaging; test concentration mostly 10 µM. calls only at 10 µM (by protocol). 190,000 tested, 0.98% active;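 active = percentage of spot-positive cells more than 3 SD above its plate mean, without a fluorescence outlier flag or 80% toxicity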;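 note: spot-positive cell cutoff set from DMSO-treated cells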
# MT stabilize HCS = microtubule stabilization, imaging screen. HeLa tubulin immunostaining HCS, 24 h; share of cells brighter than vehicle mean+2SD. AID 2205. % tubulin-high responders, % at 10 µM. 200,000 tested, 0.83% active;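 active = plate Z-score above 3 for both tubulin-high and condensed-nucleus cell shares, with cell loss under 80%, at 10 µM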;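 note: anti alpha tubulin signal scored within the nucleus-defined area of each cell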
# * marks the source's active call; other numbers are inactive results; i = inactive; · = no result shown; + = active, no number. Hits are enriched below; roughly 2.1% of the tested compounds scored in any of these assays.
SMILES,b-catenin transl,ABCB1 block,ABCG2 block,Arbovirus inh,Autophagy HCS,MT stabilize HCS
COc1ccc(C(=O)NN(C)c2nc(C(F)(F)F)nc3ccccc23)cc1,158.2*,-0.1,3.2,-7.1,i,8.0
COc1ccc(NC(=O)c2cc(-c3ccco3)on2)cc1,·,0.0,7.0,-7.3,i,3.5
CCOc1c(Cl)cc(CNc2ccc(N3CCCC3)cc2)cc1OC,-3.3,0.2,-0.1,-7.1,i,8.1
O=C(c1ccc2c(c1)N(Cc1ccccc1)C(=O)CS2)N1CCOCC1,1.0,0.1,0.5,3.9,i,6.5
Cc1ccc(Cn2cc(/C=N/Nc3ccc([N+](=O)[O-])cn3)c3ccccc32)cc1,1.3,4.2,5.8,-18.1,+,4.0
COC(=O)c1sccc1NC(=O)CN(C)NS(=O)(=O)c1ccc([N+](=O)[O-])cc1,·,0.2,1.1,-0.1,i,2.2
O=C(Nc1ccc(Br)cn1)c1ccc2nccnc2c1,·,·,·,·,i,11.6*
COc1ccc(S(=O)(=O)N/N=C(/C)c2cccc(NC(=O)c3ccccc3Cl)c2)cc1,-2.2,-0.7,1.1,37.0*,i,1.7
O=C(c1c(Cl)nc2sccn12)N1CCN(c2cccc(Cl)c2)CC1,112.0*,1.1,7.3,-6.0,i,19.0*
O=C(Cn1cnc2ccccc2c1=O)NCC(=O)N1CCN(c2ccccn2)CC1,-0.2,0.1,-3.3,6.3,i,2.1
COC(=O)c1sc(N)c(C(=O)OC)c1COC(=O)c1c(C)noc1C,24.2,-2.6,0.4,-20.5,i,55.8*
CCc1nc(N2CCCCC2C)c2oc3ccccc3c2n1 (stereo not given),113.7*,1.9,7.5,-30.1,i,31.3*
CCOC(=O)c1c(-c2ccccc2)oc2cc(CN(C)C)c(O)c(CN(C)C)c12,·,·,·,·,+,0.7
CN(Cc1ccccc1)c1nc(N)c([N+](=O)[O-])c(NCc2ccccc2)n1,-0.9,3.1,24.3,36.2*,i,2.0
COc1ccc(Nc2oc(-c3ccc(Cl)cc3)nc2C#N)cc1,63.3*,0.1,1.9,-20.1,i,39.4*
Cc1ccc(Cn2c(-c3nonc3N)nc3ccccc32)cc1,-1.9,0.5,2.2,-2.9,i,5.5
O=C1N=c2ccccc2=C1c1sc(Nc2ccc(O)cc2)nc1O,·,-3.6,-6.8,35.6*,i,2.1
CC(=O)Nc1ccc(NC(=O)CSc2nnc(-c3ccccc3)n2Cc2ccc3c(c2)OCO3)cc1,0.3,-0.2,0.0,12.4,i,2.9
CC(C)(C)NC(=O)c1ccc(COCC(F)(F)F)o1,-5.8,0.3,3.3,-2.7,i,3.3
CN(CC(O)CN1CCOCC1)S(=O)(=O)O (stereo not given),-0.1,0.6,-1.3,8.4,i,2.9
COc1cc(-c2ccc(NC(=O)CN3CCC(C)CC3)c(OC)c2)ccc1NC(=O)CN1CCC(C)CC1,0.1,1.0,5.7,-24.8,+,6.5
CC(C)Oc1ccc(/C(O)=C2/C(=O)C(=O)N(CCN(C)C)C2c2cccs2)cc1 (stereo not given),2.9,0.1,0.0,-0.7,i,2.5
COC(=O)c1cc(NC(=S)NCc2ccc(Cl)cc2)cc(C(=O)OC)c1,-3.3,-0.2,-2.2,31.9*,i,5.0
COc1ccc(-n2c(C)c(C(C)=O)c(C(C)=O)c2C)cc1,-2.9,·,·,-2.7,i,1.0
O=C(O)CCn1cc(/C=C/C(=O)c2ccc(Cl)cc2)c(-c2ccc(Br)cc2)n1,-0.5,6.2,5.1,46.2*,i,5.9
SMILES,b-catenin transl,ABCB1 block,ABCG2 block,Arbovirus inh,Autophagy HCS,MT stabilize HCS
CCn1cc(C(C)(C)C)c(C#N)c1NC(C)=O,-2.5,-8.1,-7.0,-2.0,+,4.8
Cc1cc(NC(=O)CSc2nnc(-c3ccccc3)c(-c3ccccc3)n2)no1,2.1,1.3,1.7,-20.1,i,22.3*
N=C1/C(=C/c2ccc(-c3cccc(C(=O)O)c3)o2)C(=O)N=C2SC=C(c3ccccc3)N12,-0.1,-0.8,-2.3,41.9*,i,2.7
COc1cc(OC)c(OC)cc1/C=N/NC(=S)NCCN1CCOCC1,0.5,-0.4,1.9,0.5,+,8.1
Cc1cccc2c1-c1sc(C(=O)Nc3nccs3)cc1CO2,·,-1.6,-3.5,82.4*,i,9.2
COc1cccc(Nc2nc(-c3ccc4c(c3)OCCO4)cs2)c1,5.4,-0.5,12.7,-25.4,i,33.5*
O=C(/C=C/c1ccco1)NC(=S)Nc1nc(-c2ccc(Cl)cc2)cs1,-2.5,-0.4,2.6,-12.2,i,12.4*
CCCCCC(=O)Nc1ccc2oc(-c3cncc(Br)c3)nc2c1,2.0,0.0,1.7,-1.1,+,3.9
CCOC(=O)c1c(C)[nH]c(C(=O)N/N=C/c2cccc(OC)c2)c1C,-0.4,1.0,9.6,-26.4,i,20.5*
O=C(Nc1ccc(F)cc1)c1nsc(Cl)c1Cl,-3.1,0.1,0.6,-3.3,i,3.9
O=C(C1=C[C@@H](c2ccc(C(F)(F)F)cc2)C[C@@H](OCc2ccc(CO)cc2)O1)N1CCOCC1,0.4,1.1,0.7,4.2,i,1.7
O=C(CCl)N(c1ccccc1)C1CCS(=O)(=O)C1 (stereo not given),1.7,0.4,2.5,-3.0,i,4.4
N#CCCN(CCC#N)S(=O)(=O)c1ccc(C(=O)Nc2nnc(C3=COCCO3)o2)cc1,-2.3,0.5,3.4,7.6,i,2.3
CC(C)(C)c1ccc(N/N=C(\C#N)S(=O)(=O)C(C)(C)C)cc1,0.0,0.8,3.4,33.7*,i,3.6
Cc1cc(C)c(C#N)c(SCc2cn3c(C)cccc3n2)n1,1.7,2.1,6.8,4.2,i,3.4
CSc1nc2sc3c(c2c(=O)n1C)CCC(C)C3 (stereo not given),1.4,0.1,0.9,-7.9,i,5.6
CC1(C)NC(=O)N(CC(O)COc2ccccc2C(=O)N2CCCCC2)C1=O (stereo not given),-2.5,0.6,1.9,3.8,i,4.6
Cc1ccc(CNCC(O)(c2ccccc2)c2ccc(Cl)cc2)cc1 (stereo not given),3.0,1.4,-0.1,-19.9,+,2.2
CCn1cc(Br)c(C(=O)Nc2ccc(F)cc2F)n1,0.8,·,·,·,·,·
COc1ccccc1-c1cc(C(=O)Nc2cccnc2)no1,69.7*,1.0,24.6,-0.5,i,24.2*
Cc1noc(C)c1COC(=O)c1ccc(S(=O)(=O)N2CCCCC2)cc1,-5.2,0.2,3.1,4.4,i,4.9
CCOC(=O)c1cc(CC)sc1NC(=O)c1cc([N+](=O)[O-])ccc1N1CCOCC1,59.3*,1.8,10.3,-0.8,+,13.6
COC(=O)c1ccc(CSc2nc(-c3ccco3)cc(C(F)(F)F)n2)o1,0.4,0.7,1.9,-11.3,i,2.6
Cc1onc(-c2c(Cl)cccc2Cl)c1C(=O)NCc1ccco1,3.1,0.6,1.6,5.3,i,3.3
COc1ccc(-c2nc(C)c(C(C)=O)n2O)cc1OC,0.5,1.0,9.8,-7.3,+,3.8
CN(Cc1ccccc1)S(=O)(=O)c1ccc(NC(=S)NC(=O)C2CCCC2)cc1,1.4,0.2,1.2,-15.8,i,28.4*

# Screening results deposited in PubChem by several laboratories.
